Laboratory results published in ChEMBL document CHEMBL1156265, “Furo[2,3-b]pyridine-based cannabinoid-1 receptor inverse agonists: synthesis and biological evaluation. Part 1” (Bioorg Med Chem Lett, 2010).
pIC50: −log10 of the molar value. One block for each compound: values may come before it.

Legend:
Cannabinoid receptor 1 = Cannabinoid receptor 1 (Homo sapiens, UniProt P21554); assay: Inhibition of human CB1 receptor
Cannabinoid receptor 2 = Cannabinoid receptor 2 (Homo sapiens, UniProt P34972); assay: Inhibition of human CB2 receptor
[1] = Half life in rat; type: ADME, organism-based; conditions: in vivo
Rattus norvegicus [2] = assay: Reduction of body weight in DIO rat assessed as weight change at 1 mg/kg, po after 18 hrs; type: functional
Summary of the method: (§1)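 Acute study in diet-induced obese rats. A single oral dose was given and rats were monitored for 18 h. Food intake suppression and body weight change were measured relative to vehicle-treated controls.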

Rattus norvegicus [3] = assay: Suppression of food intake in DIO rat at 1 mg/kg, po relative to control; type: functional; summary of the method: as §1
[4] = Drug level in rat plasma at 1 mg/kg, iv after 4 hrs; type: ADME, organism-based; design: dose 1 mg/kg, route intravenous; conditions: read-out: Drug uptake
[5] = Ratio of drug level in brain to plasma in rat at 1 mg/kg, iv after 4 hrs; type: ADME, organism-based; design: dose 1 mg/kg, route intravenous
[6] = Drug level in rat brain at 1 mg/kg, iv after 4 hrs; type: ADME, organism-based; design: dose 1 mg/kg, route intravenous; conditions: read-out: Drug uptake
[7] = Plasma clearance in rat; type: ADME, organism-based
[8] = Bioavailability in rat; type: ADME, organism-based; conditions: in vivo
Rattus norvegicus [9] = assay: Suppression of food intake in DIO rat at 1 mg/kg, po measured 18 hrs post dose on day 14 relative to control
[10] = Half life in dog; type: ADME, organism-based, Canis lupus familiaris; conditions: in vivo
Summary of the method: (§2)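 PK in dog and rhesus macaque. Bioavailability, plasma clearance (mL/min/kg) and terminal half-life derived from plasma drug levels.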

Rattus norvegicus [11] = assay: Reduction of body weight in rat at 1 mg/kg, po after 13 days relative to control; type: functional; design: scale not given: the % may be the effect or the level left
Summary of the method: (§3)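 Chronic study in diet-induced obese rats with daily oral dosing at 1 mg/kg (for some compounds 0.1 and 0.3 mg/kg as well). Body weight change and cumulative food intake suppression were measured relative to vehicle. The 14-day study ended 18 h after the day-14 dose; one study ended on day 13.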

[12] = Metabolic stability in rat bile assessed as total recovery at 2 mg/kg, iv after 5 days; type: ADME, organism-based; design: dose 2 mg/kg, route intravenous; conditions: in vivo, 120 h
Summary of the method: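 Radioactivity was collected in bile and urine for 120 h and expressed as percent of dose recovered.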

Rattus norvegicus [13] = assay: Reduction of body weight in DIO rat assessed as weight change at 1 mg/kg, po daily measured 18 hrs post dose on day 14; type: functional; summary of the method: as §3
[14] = Bioavailability in dog; type: ADME, organism-based, Canis lupus familiaris; conditions: in vivo; summary of the method: as §2
[15] = Bioavailability in rhesus monkey; type: ADME, organism-based, Macaca mulatta; conditions: in vivo; summary of the method: as §2
[16] = Lipophilicity, log D of the compound; type: physicochemical; conditions: HPLC, pH 7.3
[17] = Half life in rhesus monkey; type: ADME, organism-based, Macaca mulatta; conditions: in vivo; summary of the method: as §2
[18] = Metabolic stability in monkey liver microsomes assessed as compound remaining after 60 mins; type: ADME, Macaca fascicularis, Microsome; conditions: cynomolgus monkey, read-out: Activity
Summary of the method: (§4)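 Liver microsomes (monkey, human, rat, dog) were incubated with compound for 60 min. The read-out was percent parent remaining over the incubation time course.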

[19] = Plasma clearance in dog; type: ADME, organism-based, Canis lupus familiaris; summary of the method: as §2
[20] = Stability in phosphate buffer exposed to air assessed as degradation at pH 7.4 after 40 hrs; type: physicochemical; conditions: read-out: Activity
Summary of the method: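 The compound was held in aqueous pH 7.4 phosphate buffer exposed to air for 40 h. The read-out was percent of material degraded to other products.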

[21] = Plasma clearance in rhesus monkey; type: ADME, organism-based, Macaca mulatta; summary of the method: as §2
[22] = Metabolic stability in human liver microsomes assessed as compound remaining after 60 mins; type: ADME, Microsome; conditions: read-out: Activity; summary of the method: as §4
[23] = Half life in rat at 3 mg/kg; type: ADME, organism-based; design: dose 3 mg/kg; conditions: in vivo
Rattus norvegicus [24] = assay: Suppression of food intake in DIO rat at 3 mg/kg relative to control; type: functional

Sequence of Cannabinoid receptor 1 (P21554 whole entry): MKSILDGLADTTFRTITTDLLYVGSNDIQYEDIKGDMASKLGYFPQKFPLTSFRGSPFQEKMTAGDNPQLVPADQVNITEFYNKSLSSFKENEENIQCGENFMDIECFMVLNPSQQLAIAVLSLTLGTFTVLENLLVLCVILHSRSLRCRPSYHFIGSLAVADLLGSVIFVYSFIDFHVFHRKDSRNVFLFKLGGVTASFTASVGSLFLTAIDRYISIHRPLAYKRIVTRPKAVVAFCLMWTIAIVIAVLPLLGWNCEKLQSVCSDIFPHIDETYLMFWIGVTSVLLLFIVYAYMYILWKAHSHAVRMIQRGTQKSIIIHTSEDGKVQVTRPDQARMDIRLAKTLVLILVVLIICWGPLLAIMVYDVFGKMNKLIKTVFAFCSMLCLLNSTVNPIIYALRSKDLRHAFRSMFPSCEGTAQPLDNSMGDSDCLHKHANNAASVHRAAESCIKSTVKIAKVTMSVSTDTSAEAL
Sequence of Cannabinoid receptor 2 (P34972 whole entry): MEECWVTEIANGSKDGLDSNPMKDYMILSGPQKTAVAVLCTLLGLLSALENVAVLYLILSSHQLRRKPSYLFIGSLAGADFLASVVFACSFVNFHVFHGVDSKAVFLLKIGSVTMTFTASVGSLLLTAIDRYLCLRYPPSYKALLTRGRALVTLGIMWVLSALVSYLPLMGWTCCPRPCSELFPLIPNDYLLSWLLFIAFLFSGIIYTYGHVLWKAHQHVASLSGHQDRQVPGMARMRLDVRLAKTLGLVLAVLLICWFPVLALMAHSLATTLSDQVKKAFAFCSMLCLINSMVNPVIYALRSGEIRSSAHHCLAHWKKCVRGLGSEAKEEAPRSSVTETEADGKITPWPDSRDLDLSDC

pIC50 (Cannabinoid receptor 1): 9.24
pIC50 (Cannabinoid receptor 2): < 5.70
Compound: CC(=O)Nc1c(C(=O)C(C)(C)C)oc2nc(-c3ccccc3Cl)c(-c3ccc(Cl)cc3)cc12

pIC50 (Cannabinoid receptor 1): 8.92
pIC50 (Cannabinoid receptor 2): 5.48
Compound: CNCC(=O)Nc1c(C(=O)C(C)(C)C)oc2nc(-c3ccccc3Cl)c(-c3ccc(Cl)cc3)cc12

Compound: CC(C)(C)C(=O)c1oc2nc(-c3ccccc3Cl)c(-c3ccc(Cl)cc3)cc2c1N
half-life [1]: 2.8 h
Activity (Rattus norvegicus [2]): -4 g
Activity (Rattus norvegicus [3]): 33%
concentration at 4 h [4]: 130 nM
Kp at 4 h [5]: 2.3
pIC50 (Cannabinoid receptor 1): 8.37
concentration at 4 h [6]: 290 nM
pIC50 (Cannabinoid receptor 2): 5.72
clearance [7]: 22 mL/min/kg
bioavailability [8]: 100%

Compound: CC(C)C(=O)c1oc2nc(-c3ccc(Cl)cc3Cl)c(-c3ccc(Cl)cc3)cc2c1N
pIC50 (Cannabinoid receptor 1): 8.72
pIC50 (Cannabinoid receptor 2): 6.19

pIC50 (Cannabinoid receptor 1): 7.89
pIC50 (Cannabinoid receptor 2): 6.00
Compound: CCC(=O)c1oc2nc(-c3ccccc3Cl)c(-c3ccc(Cl)cc3)cc2c1N

Compound: CC(C)(C)C(=O)c1oc2nc(-c3ccc(Cl)cc3Cl)c(-c3ccc(Cl)cc3)cc2c1N
Activity (Rattus norvegicus [9]): 19%
half-life [10]: 7.9 h
half-life [1]: 4.2 h
Activity (Rattus norvegicus [2]): -5 g
Activity (Rattus norvegicus [3]): 53%
concentration at 4 h [4]: 220 nM
Activity (Rattus norvegicus [11]): 5.3%
Activity [12]: 41%
Activity (Rattus norvegicus [13]): -3 g
bioavailability [14]: 63%
Kp at 4 h [5]: 1
bioavailability [15]: 11%
logD [16]: 6.7
pIC50 (Cannabinoid receptor 1): 8.26
concentration at 4 h [6]: 220 nM
half-life [17]: 2.4 h
pIC50 (Cannabinoid receptor 2): 6.36
remaining at 1 h [18]: 25%
clearance [7]: 5.6 mL/min/kg
clearance [19]: 7.3 mL/min/kg
degraded at 40 h [20]: 40%
clearance [21]: 29 mL/min/kg
bioavailability [8]: 59%
remaining at 1 h [22]: 100%

pIC50 (Cannabinoid receptor 1): 8.46
pIC50 (Cannabinoid receptor 2): 6.36
Compound: Nc1c(C(=O)c2ccccc2)oc2nc(-c3ccc(Cl)cc3Cl)c(-c3ccc(Cl)cc3)cc12

pIC50 (Cannabinoid receptor 1): 8.77
pIC50 (Cannabinoid receptor 2): 5.89
Compound: CC(C)C(=O)c1oc2nc(-c3ccccc3Cl)c(-c3ccc(Cl)cc3)cc2c1N

pIC50 (Cannabinoid receptor 1): 9.41
pIC50 (Cannabinoid receptor 2): 5.71
Compound: CN(C)C(=O)Nc1c(C(=O)C(C)(C)C)oc2nc(-c3ccccc3Cl)c(-c3ccc(Cl)cc3)cc12

Compound: CC(C)(C)C(=O)c1oc2nc(-c3ccccc3Cl)c(-c3ccc(Cl)cc3)cc2c1NC(=O)CO
Activity (Rattus norvegicus [9]): 19%
half-life [10]: 11 h
half-life [1]: 3.5 h
Activity (Rattus norvegicus [2]): -6 g
Activity (Rattus norvegicus [3]): 24%
concentration at 4 h [4]: 49 nM
Activity (Rattus norvegicus [11]): 6%
Activity (Rattus norvegicus [13]): -19 g
bioavailability [14]: 42%
Kp at 4 h [5]: 1.8
logD [16]: 6
pIC50 (Cannabinoid receptor 1): 8.92
concentration at 4 h [6]: 86 nM
pIC50 (Cannabinoid receptor 2): 5.47
clearance [7]: 10 mL/min/kg
clearance [19]: 3 mL/min/kg
bioavailability [8]: 32%

Compound: CC(=O)Nc1c(C(C)=O)c(=O)n(C)c2nc(-c3ccc(Cl)cc3Cl)c(-c3ccc(Cl)cc3)cc12 [NAPHTHYRIDINONE]
half-life [23]: > 8 h
Activity (Rattus norvegicus [24]): -68%

pIC50 (Cannabinoid receptor 1): 7.77
pIC50 (Cannabinoid receptor 2): 6.44
Compound: CCC(=O)c1oc2nc(-c3ccc(Cl)cc3Cl)c(-c3ccc(Cl)cc3)cc2c1N

Compound: CC(C)C(=O)c1oc2nc(-c3ccccc3Cl)c(-c3ccc(Cl)cc3)cc2c1NC(=O)CO
half-life [10]: 52 h
half-life [1]: 3.3 h
Activity (Rattus norvegicus [2]): -7 g
Activity (Rattus norvegicus [3]): 37%
concentration at 4 h [4]: 160 nM
bioavailability [14]: 31%
Kp at 4 h [5]: 0.94
pIC50 (Cannabinoid receptor 1): 9.40
concentration at 4 h [6]: 150 nM
pIC50 (Cannabinoid receptor 2): 5.29
clearance [7]: 20 mL/min/kg
clearance [19]: 4.9 mL/min/kg
bioavailability [8]: 38%

pIC50 (Cannabinoid receptor 1): 7.70
pIC50 (Cannabinoid receptor 2): 5.68
Compound: CC(C)(O)C(=O)c1oc2nc(-c3ccccc3Cl)c(-c3ccc(Cl)cc3)cc2c1N

pIC50 (Cannabinoid receptor 1): 7.25
pIC50 (Cannabinoid receptor 2): 6.00
Compound: CC(=O)c1oc2nc(-c3ccc(Cl)cc3Cl)c(-c3ccc(Cl)cc3)cc2c1N
